ChEMBL document CHEMBL1799956, “Convergent synthesis and biological evaluation of 2-amino-4-(3',4',5'-trimethoxyphenyl)-5-aryl thiazoles as microtubule targeting agents” (J Med Chem, 2011)
The source made the active and inactive calls. The calls are words filed in the database; no cut-off is given here.

Tests used:
HL-60 = assay: Antiproliferative activity against human HL60 cells assessed as growth inhibition after 72 hrs by MTT assay; format: functional, cell-based; conditions: HL-60, 72 h
LoVo = assay: Antiproliferative activity against human doxorubicin-resistant LoVo cells overexpressing P-gp assessed as growth inhibition after 72 hrs by MTT assay; format: functional, cell-based
[1] = Inhibition of bovine brain tubulin polymerization after 20 mins by turbidimetric analysis; design: species or system Bos taurus
How it was run: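 Purified tubulin at 10 μM was used for the assembly (polymerization) inhibition assay. IC50 is the concentration inhibiting assembly.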

Tubulin (Homo sapiens) = Tubulin (Homo sapiens) (UniProt P68371+Q9H4B7+P0DPH7+P68366+Q13509+Q71U36+P04350+Q3ZCM7+P07437+P68363+Q9BQE3+Q6PEY2+Q13885+Q9BVA1+Q9BUF5); assay: Induction of microtubule disassembly with spherical morphology in human HeLa cells at 10 nM after 24 hrs using DAPI-staining by fluorescence microscopy; format: cell-based
How it was run: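 HeLa cells were exposed to 10 or 100 nM compound for 24 or 48 h, then fixed. Microtubules were stained with FITC-conjugated anti-β-tubulin antibody and imaged by confocal/fluorescence microscopy at 60× magnification.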

Jurkat [2] = assay: Cell cycle arrest in human Jurkat cells assessed as decrease of cell population at G1 phase at 1 to 100 nM after 48 hrs using propidium iodide staining by flow cytometry; format: functional, cell-based
HeLa [3] = assay: Cell cycle arrest in human HeLa cells assessed as decrease of cell population at S phase at 1 to 100 nM after 48 hrs using propidium iodide staining by flow cytometry; format: functional, cell-based
Jurkat [4] = assay: Cell cycle arrest in human Jurkat cells assessed as decrease of cell population at S phase at 1 to 100 nM after 48 hrs using propidium iodide staining by flow cytometry; format: functional, cell-based
HeLa [5] = assay: Induction of cell cycle arrest at G2/M phase in human HeLa cells assessed as increase in cyclin B1 expression after 24 to 48 hrs by Western blot analysis; format: functional, cell-based
How it was run: (§1)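 Immunoblot of HeLa lysates after 24 or 48 h of compound treatment at the indicated concentrations. Probed for cyclin B1, p-Cdc2 Y15 and Cdc25c. Slower-migrating Cdc25c bands were taken as a change in phosphorylation.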

HeLa [6] = assay: Induction of cell cycle arrest at G2/M phase in human HeLa cells assessed as increase in cyclin B1 expression at 10 to 100 nM by Western blot analysis; format: functional, cell-based; conditions: TDE = time-dependent effect; how it was run: as §1
HeLa [7] = assay: Induction of apoptosis in human HeLa cells assessed as increase in annexin-V positive cells after 24 hrs by annexin-V-FITC and propidium iodide staining based flow cytometry; format: functional, cell-based
How it was run: (§2)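 Biparametric flow cytometry after annexin-V immunolabelling plus propidium iodide, separating live, early apoptotic, late apoptotic and necrotic cells; HeLa incubated for 24 or 48 h.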

HeLa [8] = assay: Induction of apoptosis in human HeLa cells assessed as increase in propidium iodide-positive cells after 48 hrs by annexin-V-FITC and propidium iodide staining based flow cytometry; format: functional, cell-based; how it was run: as §2
HeLa [9] = assay: Induction of apoptosis in human HeLa cells assessed as multinucleation at 10 uM after 24 to 48 hrs using Giemsa's staining by microscopic analysis; format: functional, cell-based
How it was run: (§3)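 Giemsa staining, then light-microscope examination of cell morphology. HeLa and Jurkat cells were exposed to compound for 24 and 48 h. Magnification 60×.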

Jurkat [10] = assay: Induction of apoptosis in human Jurkat cells assessed as multinucleation at 10 uM after 24 to 48 hrs using Giemsa's staining by microscopic analysis; format: functional, cell-based; how it was run: as §3
Jurkat [11] = assay: Induction of apoptosis in human Jurkat cells assessed as multinucleation at 100 uM after 24 to 48 hrs using Giemsa's staining by microscopic analysis; format: functional, cell-based; how it was run: as §3
HeLa [12] = assay: Induction of apoptosis in human HeLa cells assessed as increase in phospho-gammaH2AX expression at […] after 48 hrs by Western blot analysis; format: functional, cell-based
How it was run: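 HeLa treated for 24 or 48 h; whole-cell lysates run on SDS-PAGE and blotted for phospho-γH2AX (Ser139).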

HeLa [13] = assay: Induction of apoptosis in human HeLa cells assessed as cleavage of PARP at 10 to 100 nM by Western blotting; conditions: TDE = time-dependent effect
HeLa [14] = assay: Induction of apoptosis in human HeLa cells assessed activation of caspase 2 at 10 to 100 nM after 24 hrs by Western blot analysis
HeLa [15] = assay: Induction of apoptosis in human HeLa cells assessed activation of caspase 2 at 10 to 100 nM after 48 hrs by Western blot analysis

- IC50 (HL-60): 0.9 nM
- IC50 (LoVo): 0.6 nM
- IC50 [1]: 610 nM
- Activity (Tubulin (Homo sapiens)): Active
Structure (SMILES): CCOc1ccc(-c2sc(N)nc2-c2cc(OC)c(OC)c(OC)c2)cc1
- Activity (Jurkat [2]): Active
- Activity (HeLa [3]): Active
- Activity (Jurkat [4]): Active
- Activity (HeLa [5]): Dose-dependent effect
- Activity (HeLa [6]): tde
- Activity (HeLa [7]): Dose-dependent effect
- Activity (HeLa [8]): Active
- Activity (HeLa [9]): Active
- Activity (Jurkat [10]): Active
- Activity (Jurkat [11]): Active
- Activity (HeLa [12]): Active
- Activity (HeLa [13]): tde
- Activity (HeLa [14]): Active
- Activity (HeLa [15]): Active
